Data as given in ChEMBL document CHEMBL4152363, “Andrographolide derivative as STAT3 inhibitor that protects acute liver damage in mice” (Bioorg Med Chem, 2018).

Target: T1, Signal transducer and activator of transcription 3 (Homo sapiens, UniProt P40763)
Experiment: Inhibition of IFNgamma-stimulated STAT3 activation in human AD293 cells incubated with IFNgamma for 16 hrs followed by compound addition measured after 24 hrs by luciferase reporter gene assay
Assay type: cell-based
Conditions: not given
Procedure, shortened: (§1)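 AD-293 or HeLa cells in DMEM/10% FBS stimulated with 20 pg/mL IFN-γ; compound treatment 24 h; luciferase activity measured in cell extracts; EC50 derived.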

T1 sequence (P40763 whole entry): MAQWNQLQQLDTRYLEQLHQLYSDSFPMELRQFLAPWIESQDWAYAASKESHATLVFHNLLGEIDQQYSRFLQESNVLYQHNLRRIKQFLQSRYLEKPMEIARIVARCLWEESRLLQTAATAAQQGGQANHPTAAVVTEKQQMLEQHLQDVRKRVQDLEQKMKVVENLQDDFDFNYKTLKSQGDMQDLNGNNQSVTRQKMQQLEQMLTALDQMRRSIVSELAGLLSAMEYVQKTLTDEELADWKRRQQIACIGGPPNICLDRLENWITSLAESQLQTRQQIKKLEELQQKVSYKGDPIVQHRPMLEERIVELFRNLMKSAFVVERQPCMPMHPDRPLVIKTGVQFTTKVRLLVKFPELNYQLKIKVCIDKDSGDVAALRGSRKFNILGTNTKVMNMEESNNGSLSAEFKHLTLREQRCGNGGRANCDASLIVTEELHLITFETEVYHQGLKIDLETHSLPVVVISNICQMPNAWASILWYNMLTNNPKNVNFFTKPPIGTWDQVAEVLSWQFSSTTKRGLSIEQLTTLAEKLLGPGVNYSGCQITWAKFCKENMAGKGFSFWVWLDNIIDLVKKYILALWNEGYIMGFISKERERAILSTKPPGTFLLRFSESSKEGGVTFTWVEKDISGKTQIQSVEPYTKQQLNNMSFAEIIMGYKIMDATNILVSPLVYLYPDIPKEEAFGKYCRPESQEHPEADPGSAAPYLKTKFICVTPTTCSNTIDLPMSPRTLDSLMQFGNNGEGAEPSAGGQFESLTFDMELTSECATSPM

Q: For `C=C1CC[C@H]2[C@@](C)(CCC(=O)[C@@]2(C)COC(C)=O)[C@@H]1C/C=C1/C(=O)OC[C@@H]1O[Si](C)(C)C(C)(C)C`, which EC50 is on record?
A: Its EC50 is > 10 µM.

Q: With `C=C1CC[C@H]2[C@@](C)(CCC(=O)[C@@]2(C)CO[Si](C)(C)C(C)(C)C)[C@@H]1C/C=C1/C(=O)OC[C@@H]1OC(C)=O` as the molecule, how does the EC50 read?
A: The EC50 was 4.75 µM.

Q: Which EC50 does the source give for `CC(=O)OC[C@]1(C)C(=O)CC[C@@]2(C)[C@H](C/C=C3/C(=O)OC[C@@H]3O[Si](C)(C)C(C)(C)C)[C@@]3(CC[C@@H]21)CO3` here?
A: The EC50 was 2.23 µM.

Q: Which EC50 does the source give for `C=C1CC[C@H]2[C@@](C)(CCC(=O)[C@@]2(C)CO[Si](C)(C)C(C)(C)C)[C@@H]1C/C=C1/C(=O)OC[C@@H]1O` here?
A: Its EC50 is 4.72 µM.

Q: With `CC(=O)O[C@@H]1COC(=O)/C1=C/C[C@@H]1[C@]2(CC[C@@H]3[C@](C)(CO)[C@H](O)CC[C@]31C)CO2` as the molecule, how does the EC50 read?
A: Its EC50 is 5.11 µM.

Q: With `C=C1CC[C@H]2[C@@](C)(CCC(=O)[C@@]2(C)CO)[C@@H]1C/C=C1/C(=O)OC[C@@H]1OC(C)=O` as the molecule, how does the EC50 read?
A: Its EC50 is > 10 µM.

Target: T1, Signal transducer and activator of transcription 3
Experiment: Inhibition of IL-6 stimulated STAT3 activation in human AD293 cells incubated with IL-6 for 16 hrs followed by compound addition measured after 6 hrs by luciferase reporter gene assay
Assay type: cell-based
Conditions: not given
Procedure, shortened: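 AD-293 cells stimulated with 2.5 μg/mL IL-6; compound treatment 6 h; luciferase activity read from cell extracts; EC50 derived.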

Q: Which EC50 does the source give for `C=C1CC[C@H]2[C@@](C)(CCC(=O)[C@@]2(C)COC(C)=O)[C@@H]1C/C=C1/C(=O)OC[C@@H]1O[Si](C)(C)C(C)(C)C` here?
A: The EC50 was > 10 µM.

Q: With `C=C1CC[C@H]2[C@@](C)(CCC(=O)[C@@]2(C)CO[Si](C)(C)C(C)(C)C)[C@@H]1C/C=C1/C(=O)OC[C@@H]1OC(C)=O` as the molecule, how does the EC50 read?
A: Its EC50 is 4.78 µM.

Q: For `CC(=O)OC[C@]1(C)C(=O)CC[C@@]2(C)[C@H](C/C=C3/C(=O)OC[C@@H]3O[Si](C)(C)C(C)(C)C)[C@@]3(CC[C@@H]21)CO3`, which EC50 is on record?
A: Its EC50 is 2.56 µM.

Q: For `C=C1CC[C@H]2[C@@](C)(CCC(=O)[C@@]2(C)CO[Si](C)(C)C(C)(C)C)[C@@H]1C/C=C1/C(=O)OC[C@@H]1O`, which EC50 is on record?
A: Its EC50 is 4.34 µM.

Q: Which EC50 does the source give for `CC(=O)O[C@@H]1COC(=O)/C1=C/C[C@@H]1[C@]2(CC[C@@H]3[C@](C)(CO)[C@H](O)CC[C@]31C)CO2` here?
A: Its EC50 is 3.11 µM.

Q: For `C=C1CC[C@H]2[C@@](C)(CCC(=O)[C@@]2(C)CO)[C@@H]1C/C=C1/C(=O)OC[C@@H]1OC(C)=O`, which EC50 is on record?
A: Its EC50 is > 10 µM.

Target: T1, Signal transducer and activator of transcription 3
Experiment: Inhibition of […] activation in human AD293 cells incubated […] for 16 hrs followed by compound addition measured after 4 hrs by luciferase reporter gene assay
Assay type: cell-based
Conditions: not given

Q: Which EC50 does the source give for `C=C1CC[C@H]2[C@@](C)(CCC(=O)[C@@]2(C)COC(C)=O)[C@@H]1C/C=C1/C(=O)OC[C@@H]1O[Si](C)(C)C(C)(C)C` here?
A: The EC50 was > 10 µM.

Q: With `C=C1CC[C@H]2[C@@](C)(CCC(=O)[C@@]2(C)CO[Si](C)(C)C(C)(C)C)[C@@H]1C/C=C1/C(=O)OC[C@@H]1OC(C)=O` as the molecule, how does the EC50 read?
A: Its EC50 is 7.98 µM.

Q: For `CC(=O)OC[C@]1(C)C(=O)CC[C@@]2(C)[C@H](C/C=C3/C(=O)OC[C@@H]3O[Si](C)(C)C(C)(C)C)[C@@]3(CC[C@@H]21)CO3`, which EC50 is on record?
A: Its EC50 is > 10 µM.

Q: Which EC50 does the source give for `C=C1CC[C@H]2[C@@](C)(CCC(=O)[C@@]2(C)CO[Si](C)(C)C(C)(C)C)[C@@H]1C/C=C1/C(=O)OC[C@@H]1O` here?
A: The EC50 was > 10 µM.

Q: Which EC50 does the source give for `CC(=O)O[C@@H]1COC(=O)/C1=C/C[C@@H]1[C@]2(CC[C@@H]3[C@](C)(CO)[C@H](O)CC[C@]31C)CO2` here?
A: Its EC50 is 9.49 µM.

Q: Which EC50 does the source give for `C=C1CC[C@H]2[C@@](C)(CCC(=O)[C@@]2(C)CO)[C@@H]1C/C=C1/C(=O)OC[C@@H]1OC(C)=O` here?
A: Its EC50 is > 10 µM.

System: not listed separately
Experiment: (§2) Cytotoxicity against human AD293 cells
Assay type: cell-based
Conditions: AD293 cells
Procedure, shortened: (§3)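 AD-293 or HeLa cells grown in high-glucose DMEM with 10% FBS and 1% penicillin-streptomycin; compound exposure 24 h; cytotoxicity reported as CC10.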

Q: With `C=C1CC[C@H]2[C@@](C)(CCC(=O)[C@@]2(C)CO[Si](C)(C)C(C)(C)C)[C@@H]1C/C=C1/C(=O)OC[C@@H]1OC(C)=O` as the molecule, how does the CC50 read?
A: The CC50 was 8.23 µM.

Q: Which CC50 does the source give for `CC(=O)O[C@@H]1COC(=O)/C1=C/C[C@@H]1[C@]2(CC[C@@H]3[C@](C)(CO)[C@H](O)CC[C@]31C)CO2` here?
A: Its CC50 is 10.9 µM.

System: AD293
Experiment: as §2
Assay type: cell-based
Conditions: ad293
Procedure, shortened: as §3

Q: Which CC10 does the source give for `C=C1CC[C@H]2[C@@](C)(CCC(=O)[C@@]2(C)COC(C)=O)[C@@H]1C/C=C1/C(=O)OC[C@@H]1O[Si](C)(C)C(C)(C)C` here?
A: The CC10 was > 10 µM.

Q: Which CC10 does the source give for `CC(=O)OC[C@]1(C)C(=O)CC[C@@]2(C)[C@H](C/C=C3/C(=O)OC[C@@H]3O[Si](C)(C)C(C)(C)C)[C@@]3(CC[C@@H]21)CO3` here?
A: The CC10 was > 10 µM.

Q: With `C=C1CC[C@H]2[C@@](C)(CCC(=O)[C@@]2(C)CO[Si](C)(C)C(C)(C)C)[C@@H]1C/C=C1/C(=O)OC[C@@H]1O` as the molecule, how does the CC10 read?
A: Its CC10 is > 10 µM.

Q: Which CC10 does the source give for `C=C1CC[C@H]2[C@@](C)(CCC(=O)[C@@]2(C)CO)[C@@H]1C/C=C1/C(=O)OC[C@@H]1OC(C)=O` here?
A: Its CC10 is > 10 µM.

Target: T1, Signal transducer and activator of transcription 3
Experiment: Inhibition of IFNgamma-stimulated STAT3 activation in human HeLa cells incubated with IFNgamma for 16 hrs followed by compound addition measured after 24 hrs by luciferase reporter gene assay
Assay type: cell-based
Conditions: not given
Procedure, shortened: as §1

Q: For `C=C1CC[C@H]2[C@@](C)(CCC(=O)[C@@]2(C)COC(C)=O)[C@@H]1C/C=C1/C(=O)OC[C@@H]1O[Si](C)(C)C(C)(C)C`, which EC50 is on record?
A: The EC50 was > 10 µM.

Q: For `C=C1CC[C@H]2[C@@](C)(CCC(=O)[C@@]2(C)CO[Si](C)(C)C(C)(C)C)[C@@H]1C/C=C1/C(=O)OC[C@@H]1OC(C)=O`, which EC50 is on record?
A: Its EC50 is 9.33 µM.

Q: With `CC(=O)OC[C@]1(C)C(=O)CC[C@@]2(C)[C@H](C/C=C3/C(=O)OC[C@@H]3O[Si](C)(C)C(C)(C)C)[C@@]3(CC[C@@H]21)CO3` as the molecule, how does the EC50 read?
A: The EC50 was > 10 µM.

Q: Which EC50 does the source give for `C=C1CC[C@H]2[C@@](C)(CCC(=O)[C@@]2(C)CO[Si](C)(C)C(C)(C)C)[C@@H]1C/C=C1/C(=O)OC[C@@H]1O` here?
A: Its EC50 is > 10 µM.

Q: With `CC(=O)O[C@@H]1COC(=O)/C1=C/C[C@@H]1[C@]2(CC[C@@H]3[C@](C)(CO)[C@H](O)CC[C@]31C)CO2` as the molecule, how does the EC50 read?
A: Its EC50 is 9.45 µM.

Q: For `C=C1CC[C@H]2[C@@](C)(CCC(=O)[C@@]2(C)CO)[C@@H]1C/C=C1/C(=O)OC[C@@H]1OC(C)=O`, which EC50 is on record?
A: Its EC50 is > 10 µM.

Target: T1, Signal transducer and activator of transcription 3
Experiment: Inhibition of […] activation in human HeLa cells incubated […] for 16 hrs followed by compound addition measured after 4 hrs by luciferase reporter gene assay
Assay type: cell-based
Conditions: not given
Procedure, shortened: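 NF-κB pathway in AD-293 or HeLa cells stimulated with 50 ng/mL TNF-α; compound treatment 4 h; luciferase activity read from cell extracts; EC50 derived.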

Q: With `C=C1CC[C@H]2[C@@](C)(CCC(=O)[C@@]2(C)COC(C)=O)[C@@H]1C/C=C1/C(=O)OC[C@@H]1O[Si](C)(C)C(C)(C)C` as the molecule, how does the EC50 read?
A: The EC50 was > 10 µM.

Q: For `C=C1CC[C@H]2[C@@](C)(CCC(=O)[C@@]2(C)CO[Si](C)(C)C(C)(C)C)[C@@H]1C/C=C1/C(=O)OC[C@@H]1OC(C)=O`, which EC50 is on record?
A: Its EC50 is > 10 µM.

Q: Which EC50 does the source give for `CC(=O)OC[C@]1(C)C(=O)CC[C@@]2(C)[C@H](C/C=C3/C(=O)OC[C@@H]3O[Si](C)(C)C(C)(C)C)[C@@]3(CC[C@@H]21)CO3` here?
A: Its EC50 is 7.05 µM.

Q: For `C=C1CC[C@H]2[C@@](C)(CCC(=O)[C@@]2(C)CO[Si](C)(C)C(C)(C)C)[C@@H]1C/C=C1/C(=O)OC[C@@H]1O`, which EC50 is on record?
A: The EC50 was > 10 µM.

Q: Which EC50 does the source give for `CC(=O)O[C@@H]1COC(=O)/C1=C/C[C@@H]1[C@]2(CC[C@@H]3[C@](C)(CO)[C@H](O)CC[C@]31C)CO2` here?
A: The EC50 was 9.67 µM.

Q: Which EC50 does the source give for `C=C1CC[C@H]2[C@@](C)(CCC(=O)[C@@]2(C)CO)[C@@H]1C/C=C1/C(=O)OC[C@@H]1OC(C)=O` here?
A: The EC50 was > 10 µM.

System: HeLa
Experiment: Cytotoxicity against human HeLa cells
Assay type: cell-based
Conditions: not given
Procedure, shortened: as §3

Q: For `C=C1CC[C@H]2[C@@](C)(CCC(=O)[C@@]2(C)COC(C)=O)[C@@H]1C/C=C1/C(=O)OC[C@@H]1O[Si](C)(C)C(C)(C)C`, which CC10 is on record?
A: Its CC10 is > 10 µM.

Q: Which CC10 does the source give for `C=C1CC[C@H]2[C@@](C)(CCC(=O)[C@@]2(C)CO[Si](C)(C)C(C)(C)C)[C@@H]1C/C=C1/C(=O)OC[C@@H]1OC(C)=O` here?
A: The CC10 was > 10 µM.

Q: Which CC10 does the source give for `CC(=O)OC[C@]1(C)C(=O)CC[C@@]2(C)[C@H](C/C=C3/C(=O)OC[C@@H]3O[Si](C)(C)C(C)(C)C)[C@@]3(CC[C@@H]21)CO3` here?
A: Its CC10 is > 10 µM.

Q: Which CC10 does the source give for `C=C1CC[C@H]2[C@@](C)(CCC(=O)[C@@]2(C)CO[Si](C)(C)C(C)(C)C)[C@@H]1C/C=C1/C(=O)OC[C@@H]1O` here?
A: The CC10 was > 10 µM.

Q: With `CC(=O)O[C@@H]1COC(=O)/C1=C/C[C@@H]1[C@]2(CC[C@@H]3[C@](C)(CO)[C@H](O)CC[C@]31C)CO2` as the molecule, how does the CC10 read?
A: The CC10 was > 10 µM.

Q: Which CC10 does the source give for `C=C1CC[C@H]2[C@@](C)(CCC(=O)[C@@]2(C)CO)[C@@H]1C/C=C1/C(=O)OC[C@@H]1OC(C)=O` here?
A: The CC10 was > 10 µM.
